This is an account of results in ChEMBL document CHEMBL1157119, “1-(2-(2,2,2-trifluoroethoxy)ethyl-1H-pyrazolo[4,3-d]pyrimidines as potent phosphodiesterase 5 (PDE5) inhibitors” (Bioorg Med Chem Lett, 2010).

The target of series [1] is cGMP-specific 3',5'-cyclic phosphodiesterase (Homo sapiens, UniProt O76074). As to the kind of experiment: Inhibition of PDE5.
Series [2] can be described thus: Selectivity ratio of IC50 for PDE6 to IC50 for PDE5. The method, boiled down: (§1)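 The selectivity value is the IC50 at PDE11 or PDE6 divided by the IC50 at PDE5.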
Series [3] in a line: Selectivity ratio of IC50 for PDE11 to IC50 for PDE5. The method in brief:
as §1

Series [4] can be described thus: Metabolic stability in human liver microsomes assessed as compound remaining after 30 mins. Format: ADME, Microsome. To be noted: read-out: Stability.
A short description of series [5]: Inhibition of PDE6.
Series [6] has as its target hERG (KCNH2) (Homo sapiens, UniProt Q12809). As to the kind of experiment: Displacement of [3H]dofetilide from human ERG expressed in HEK293 cells at 10 uM. It counts as cell-based. To be noted: HEK293 cells that express human ERG, probe [3H]dofetilide. (In a radioligand displacement assay an active substance lowers the binding of a labelled ligand.)
The species entered for series [7] is Rattus norvegicus. As to the kind of experiment: Antihypertensive activity in spontaneously hypertensive rat assessed as decrease of mean arterial blood pressure. Format: functional, Artery. The method, boiled down:
(§2)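 Spontaneously hypertensive rats were dosed orally, or IV in some cases, with compound levels and blood pressure monitored. The read-out was the decrease in mean arterial pressure (MAP), scored as + for a 10–15 mmHg drop and ++ for a drop of >15 mmHg. Oral dosing at 5 mg/kg was followed for up to 20 h post dose.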

Series [8] is described as follows: Half life in human liver microsomes. Format: ADME, Microsome.
A short description of series [9]: Half life in Beagle dog at 0.2 mg/kg, iv. On the set-up: dose 0.2 mg/kg, route intravenous. The conditions noted are these: in vivo. It counts as ADME, organism-based, Canis lupus familiaris. The method in brief:
(§3)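 Beagle dogs of about 10 kg were dosed at 0.2–0.5 mpk. From the plasma profile, terminal half-life was reported in h, clearance in mL/min/kg and steady-state volume of distribution in L/kg.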

The nature of series [10]: Clearance in Beagle dog at 0.2 mg/kg, iv. On the set-up: dose 0.2 mg/kg, route intravenous. Format: ADME, organism-based, Canis lupus familiaris. To be noted: in vivo. The method in brief: as §3
Series [11] is described as follows: Volume of distribution at steady state in Beagle dog at 0.2 mg/kg, iv. Format: ADME, organism-based, Canis lupus familiaris. On the set-up: dose 0.2 mg/kg, route intravenous. The conditions noted are these: in vivo, read-out: Vdss. The method, boiled down:
as §3

Series [12] has as its system Rattus norvegicus. As to the kind of experiment: Antihypertensive activity in spontaneously hypertensive rat assessed as decrease of mean arterial blood pressure at 1.5 mg/kg, iv after 2 hrs. It counts as functional, Artery. The method in brief: (§4)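 Spontaneously hypertensive rats received a single IV dose of 1.5 mg/kg. Mean arterial blood pressure was monitored after dosing, and the decrease in MAP was read at 2 h and 6 h post dose. Compound blood levels were also monitored, including the free fraction at 6 h.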

Series [13] deals with Rattus norvegicus. In words: Antihypertensive activity in spontaneously hypertensive rat assessed as decrease of mean arterial blood pressure at 1.5 mg/kg, iv after 6 hrs. It counts as functional, Artery. The method, boiled down: as §4
Series [14] relates to Rattus norvegicus. In words: Antihypertensive activity in spontaneously hypertensive rat assessed as decrease of mean arterial blood pressure at 5 mg/kg, po. It counts as functional, Artery. The method in brief:
as §2

The test system of series [15] is Rattus norvegicus. As to the kind of experiment: Antihypertensive activity in spontaneously hypertensive rat assessed as decrease of mean arterial blood pressure at 5 mg/kg, po up to 20 hrs. Format: functional, organism-based. On the set-up: dose 5 mg/kg. To be noted: Artery. The method, boiled down: as §2
Series [16] has as its target Voltage-gated inwardly rectifying potassium channel KCNH2 (Homo sapiens, UniProt Q12809). In words: Inhibition of human ERG expressed by patch clam electrophysiology assay.

Calls of active or inactive are those of the source. The calls are words filed in the database; no cut-off is given here. Some results are limits rather than exact numbers.

Sequence of hERG (KCNH2) (Q12809 whole entry): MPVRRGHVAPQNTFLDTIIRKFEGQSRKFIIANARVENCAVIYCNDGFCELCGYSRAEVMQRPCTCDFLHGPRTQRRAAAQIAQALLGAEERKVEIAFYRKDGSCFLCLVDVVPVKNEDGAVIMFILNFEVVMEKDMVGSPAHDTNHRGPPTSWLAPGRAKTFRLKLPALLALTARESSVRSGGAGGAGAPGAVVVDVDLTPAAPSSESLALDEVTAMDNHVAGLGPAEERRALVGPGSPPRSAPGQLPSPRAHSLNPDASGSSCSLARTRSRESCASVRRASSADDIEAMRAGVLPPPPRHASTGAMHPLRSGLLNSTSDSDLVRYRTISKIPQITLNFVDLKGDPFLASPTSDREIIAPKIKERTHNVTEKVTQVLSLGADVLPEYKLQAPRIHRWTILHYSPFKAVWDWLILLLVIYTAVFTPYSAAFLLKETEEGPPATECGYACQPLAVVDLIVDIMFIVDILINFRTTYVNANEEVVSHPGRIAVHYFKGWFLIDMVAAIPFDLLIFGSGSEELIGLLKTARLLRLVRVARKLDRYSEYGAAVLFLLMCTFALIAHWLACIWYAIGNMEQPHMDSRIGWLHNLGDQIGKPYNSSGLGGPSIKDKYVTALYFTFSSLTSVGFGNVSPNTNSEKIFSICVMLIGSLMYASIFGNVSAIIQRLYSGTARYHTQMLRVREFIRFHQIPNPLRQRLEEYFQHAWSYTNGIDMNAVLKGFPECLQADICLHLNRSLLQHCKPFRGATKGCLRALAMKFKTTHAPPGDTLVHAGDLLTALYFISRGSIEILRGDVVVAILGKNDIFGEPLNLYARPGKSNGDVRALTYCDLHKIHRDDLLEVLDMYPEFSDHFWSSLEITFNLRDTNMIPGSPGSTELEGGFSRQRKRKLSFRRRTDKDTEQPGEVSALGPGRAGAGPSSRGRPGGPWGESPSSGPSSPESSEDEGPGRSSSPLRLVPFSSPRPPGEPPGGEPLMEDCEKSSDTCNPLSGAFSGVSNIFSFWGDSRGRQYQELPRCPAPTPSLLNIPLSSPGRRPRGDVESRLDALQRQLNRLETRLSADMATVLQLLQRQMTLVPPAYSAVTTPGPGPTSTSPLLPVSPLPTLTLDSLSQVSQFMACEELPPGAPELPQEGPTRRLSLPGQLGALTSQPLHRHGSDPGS
Sequence of Voltage-gated inwardly rectifying potassium channel KCNH2 (Q12809 whole entry): as above

Take `CCc1nn(CCOCC(F)(F)F)c2c(Nc3ccncn3)nc(N3CCCNCC3)nc12`: in series [1], it took 3.15 nM to reach half-maximal inhibition (IC50). Further, the figures for the Ratio IC50 in series [2] and in series [3] were 69 and 635, respectively.

Take `CCc1nn(CCOCC(F)(F)F)c2c(Nc3ccncn3)nc(N3CCOCC3)nc12`: the IC50 in series [1] was 3.92 nM. Also, the Ratio IC50 in series [2] turned out to be 107; in [3], 5100.

`CCc1nn(CCOCC(F)(F)F)c2c(Nc3cc(C)ccn3)nc(N3CCNCC3)nc12` returned an IC50 in [1] of 3.28 nM. The figures for the Ratio IC50 in series [2] and in series [3] were 220 and 170, respectively. The remaining at 0.5 h in series [4] is 80%.

`CCc1nn(CCOCC(F)(F)F)c2c(Nc3ccc(F)cc3)nc(N3CCNCC3)nc12` showed an IC50 in [1] of 0.09 nM.

`CCc1nn(CCOCC(F)(F)F)c2c(Nc3ccncn3)nc(N(C)C3CCN(C)CC3)nc12` yielded an IC50 in series [1] of 0.35 nM. For the same molecule, the Ratio IC50 amounted to 285 in series [2] and 5650 in series [3]. In addition, the remaining at 0.5 h in series [4] was 31%.

Molecule `CCc1nn(CCOCC(F)(F)F)c2c(Nc3ccncn3)nc(N3CCNC(=O)C3)nc12` showed an IC50 in [1] of 2.96 nM.

In turn, `Cc1nn(CCOCC(F)(F)F)c2c(Nc3ccncn3)nc(N3CCCNCC3)nc12` had an IC50 in series [1] of 9.79 nM. The Ratio IC50 in [2] was 35; in series [3], 204.

For the molecule `CCc1nn(CCOCC(F)(F)F)c2c(Nc3ccccn3)nc(N3CCNCC3)nc12`, the 50% inhibitory concentration (IC50) in [1] stood at 0.65 nM. Moreover, the Ratio IC50 is 150 in series [2] and 450 in series [3]. For the same molecule, the remaining at 0.5 h in series [4] was determined as 91%.

For the molecule `CCCc1nn(C)c2c(=O)[nH]c(-c3cc(S(=O)(=O)N4CCN(C)CC4)ccc3OCC)nc12`, in series [5], the midpoint of inhibition, the IC50, lay at 30 nM.

`Cc1nn(CCOCC(F)(F)F)c2c(Nc3ccncn3)nc(N3CCN[C@H](C)C3)nc12`: half-maximal inhibition in series [1] (IC50) was put at 0.14 nM. In series [6], at 10 µM the inhibition was 24.7%. Further, in series [7], the Activity is given as over 15 mmHg.

`Cc1nn(CCOCC(F)(F)F)c2c(Nc3ccncn3)nc(N3CCN[C@@H](C)C3)nc12` displayed an IC50 in series [1] of 0.94 nM.

The molecule `CCCOCCn1nc(CC)c2nc(N3CCNCC3)nc(Nc3ccccn3)c21` displayed an IC50 in [1] of 0.3 nM.

As for `Cc1ccnc(Nc2nc(N3CCNCC3)nc3c(C)nn(CCOCC(F)(F)F)c23)c1`, half-maximal inhibition in series [1] (IC50) required 1.84 nM. The Ratio IC50 in [2] came to 510; in [3], 280. For the same molecule, the remaining at 0.5 h in series [4] stood at 75%.

Turning to `CCc1nn(CCOC(C)C)c2c(Nc3ccccn3)nc(N3CCNCC3)nc12`, in [1], the IC50 turned out to be 0.86 nM. Further, the Ratio IC50 in [2] amounted to 50; in series [3] it was 52.

As for `CCc1nn(CCOCC(F)(F)F)c2c(Nc3ccncn3)nc(N3CCN[C@H](C)C3)nc12`, the half-life is 0.7 h in [8] and 5.1 h in series [9]. In series [1], 0.07 nM corresponded to half-maximal inhibition (IC50). In addition, the clearance in [10] worked out at 18.5 mL/min/kg. The Vd in [11] turned out to be 7.8 L/kg. Also, the Activity is given as 27 mmHg in [12], 23 mmHg in series [13], 27 mmHg in [14] and over 15 mmHg in [7]. In addition, the result in series [15] was Active.

With `CCc1nn(CCOCC(F)(F)F)c2c(Nc3ccncn3)nc(N3CCNCC3)nc12`, in [1], the IC50 is 0.15 nM. In addition, in series [7], the Activity was 10 mmHg.

In [1], `CCc1nn(CCOCC(F)(F)F)c2c(Nc3ccncn3)nc(N3CCCN(C)CC3)nc12` registered an IC50 of 6.48 nM. In addition, the figures for the Ratio IC50 in series [2] and in [3] were 309 and 287, respectively.

In series [1], `CCc1nn(CCOCC(F)(F)F)c2c(Nc3cccc(C)n3)nc(N3CCNCC3)nc12` displayed an IC50 of 1.01 nM.

Consider `CCc1nn(CCOCC(F)(F)F)c2c(Nc3ccncn3)nc(NCCN)nc12`, for which the IC50 in [1] was found to be 9.52 nM. In addition, the Ratio IC50 in [2] and in series [3] was over 210 throughout.

`CCOCCn1nc(CC)c2nc(N3CCNCC3)nc(Nc3cccc(C)n3)c21` returned an IC50 in series [5] of 946 nM.

As to `Cc1cccc(Nc2nc(N3CCNCC3)nc3c(C)nn(CCOCC(F)(F)F)c23)n1`, the results for the IC50 in series [1] and in series [16] were 0.78 nM and 560 nM, respectively. The molecule also registered an inhibition at 10 µM in series [6] of 40%.

The term IC50 denotes the concentration that inhibits the measured activity by half. A higher IC50 goes with a need for much substance. The term inhibition denotes the drop in the measured response relative to a control, in per cent. A higher inhibition goes with strong suppression. A word on the half-life: it is how long it takes for the measured level to halve. A high value points to slow decline. One may read the clearance as the volume of plasma or blood freed of the substance per unit of time. A lower clearance goes with a low capacity for elimination.
